Measured values: ChEMBL document CHEMBL4270616, “Asymmetrical meta-methoxylated diarylpentanoids: Rational design, synthesis and anti-cancer evaluation in-vitro” (Eur J Med Chem, 2018)

Legend:
[1] = system: SW-620; assay: Cytotoxicity against human SW620 cells after 72 hrs by MTT assay; format: functional, cell-based; conditions: SW-620, 72 h
How it was run: (§1)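 Tumour lines kept in DMEM with 10% FBS and 1% penicillin/streptomycin at 37°C, 5% CO2. Seeded at 1500-5000 cells/well by doubling time and size, 24 h, then compound in DMSO-containing medium (final DMSO 0.1%) for 72 h. MTT (5 mg/mL) 4 h at 37°C, DMSO solubilisation, absorbance at 570 nm.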

[2] = system: A549; assay: Cytotoxicity against human A549 cells after 72 hrs by MTT assay; format: functional, cell-based; conditions: A549, 72 h; how it was run: as §1
[3] = Cytotoxicity against human EJ28 cells after 72 hrs by MTT assay; format: functional, cell-based; conditions: EJ-28, 72 h; how it was run: as §1
[4] = system: HT-1080; assay: Cytotoxicity against human HT1080 cells after 72 hrs by MTT assay; format: functional, cell-based; conditions: HT-1080, 72 h; how it was run: as §1
[5] = system: MCF7; assay: Cytotoxicity against human MCF7 cells after 72 hrs by MTT assay; format: functional, cell-based; conditions: MCF7, 72 h; how it was run: as §1
[6] = system: NHDF; assay: Cytotoxicity against NHDF after 72 hrs by MTT assay; format: cell-based; conditions: Homo sapiens
How it was run: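 NHDF grown in DMEM with 5% FBS at 37°C, 5% CO2. Seeded at 1500-5000 cells/well, 24 h, then compound added in DMSO-containing medium (final DMSO 0.1%) for 72 h. MTT (5 mg/mL in medium) added for 4 h at 37°C, formazan dissolved in DMSO, absorbance read at 570 nm.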

[7] = system: SW-620; assay: Cytotoxicity against human SW620 cells assessed as inhibition of cell proliferation at 20 uM after 72 hrs by MTT assay relative to control; format: functional; conditions: SW-620, 72 h
How it was run: (§2)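 Single-concentration screen at 20 μM with 72 h exposure in DMEM with 10% FBS, final DMSO 0.1%. Read-out was MTT (5 mg/mL, 4 h, 37°C), DMSO solubilisation and absorbance at 570 nm, expressed as percent inhibition. Lines reaching a threshold percentage went on to IC50 determination.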

[8] = system: A549; assay: Cytotoxicity against human A549 cells assessed as inhibition of cell proliferation at 20 uM after 72 hrs by MTT assay relative to control; format: functional; conditions: A549, 72 h; how it was run: as §2
[9] = Cytotoxicity against human EJ28 cells assessed as inhibition of cell proliferation at 20 uM after 72 hrs by MTT assay relative to control; format: functional; conditions: EJ-28, 72 h; how it was run: as §2
[10] = system: HT-1080; assay: Cytotoxicity against human HT1080 cells assessed as inhibition of cell proliferation at 20 uM after 72 hrs by MTT assay relative to control; format: functional; conditions: HT-1080, 72 h; how it was run: as §2
[11] = system: MCF7; assay: Cytotoxicity against human MCF7 cells assessed as inhibition of cell proliferation at 20 uM after 72 hrs by MTT assay relative to control; format: functional; conditions: MCF7, 72 h; how it was run: as §2

Row | Compound | IC50 [1] | IC50 [2] | IC50 [3] | IC50 [4] | IC50 [5] | IC50 [6] | inhibition at 20 µM [7] | inhibition at 20 µM [8] | inhibition at 20 µM [9] | inhibition at 20 µM [10] | inhibition at 20 µM [11]
1 | COc1ccccc1/C=C1\CCC/C(=C\c2cccc(OC)c2OC)C1=O | > 20 µM | > 20 µM | 16.6 µM | 14.1 µM | 12 µM | 31.3 µM | > 50% | > 50% | > 50% | > 50% | > 50%
2 | COc1cccc(/C=C2\CCC/C(=C\c3ccccc3Br)C2=O)c1OC | 12.1 µM | > 20 µM | 10.8 µM | 10.8 µM | 9.7 µM | > 50 µM | > 50% | > 50% | > 50% | > 50% | > 50%
3 | COc1ccc(/C=C2\CCC/C(=C\c3cccc(OC)c3OC)C2=O)cc1OC | 6.4 µM | 14.4 µM | 6.6 µM | 6.4 µM | 6.5 µM | 14.9 µM | > 50% | > 50% | > 50% | > 50% | > 50%
4 | COc1cc(/C=C2\CCC/C(=C\c3ccc(OC)c(OC)c3)C2=O)cc(OC)c1 | 2.5 µM | 5.1 µM | 3 µM | 2.6 µM | 3.9 µM | 6.5 µM | > 50% | > 50% | > 50% | > 50% | > 50%
5 | COc1ccc(/C=C2\CCC/C(=C\c3ccc(OC)c(OC)c3)C2=O)cc1OC | 4.5 µM | 8.5 µM | 3.5 µM | 3 µM | 13.5 µM | 9.7 µM | > 50% | > 50% | > 50% | > 50% | > 50%
6 | COc1cccc(/C=C2\CCC/C(=C\c3cccc(Cl)c3)C2=O)c1OC | 9.1 µM | > 20 µM | 11.3 µM | 10.3 µM | 12 µM | 21.4 µM | > 50% | > 50% | > 50% | > 50% | > 50%
7 | COc1cccc(/C=C2\CCC/C(=C\c3cccc(Br)c3)C2=O)c1OC | 8.8 µM | > 20 µM | 12.1 µM | 12.2 µM | 11.7 µM | 23.9 µM | > 50% | > 50% | > 50% | > 50% | > 50%
